Assay results taken from PubChem BioAssay AID623886 (Johns Hopkins Ion Channel Center, 2012).

What follows are compounds tested against Potassium voltage-gated channel subfamily KQT member 2 (Rattus norvegicus) (UniProt O88943) (assay: KCNQ2 channel inhibition, SAR follow-up, selectivity assay for KCNK9 inhibitor project, cell-based, FluxOR thallium flux, concentration-response (AID 623886)). Details: KCNQ2 cell line, FluxOR thallium flux fluorescence; series mostly up to 30 µM; thallium flux ratio, lower = inhibition: at the top concentration;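 active = peak inhibition of the KCNQ2 potassium channel above 30% at some tested dose, plus a fitted dose response curve; inactive = no inhibition at any dose, or no curve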.
Summary of the method: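 Test system: KCNQ2-expressing CHO cells; Timing: FluxOR dye loading 90 min, compound pre-exposure 20 min, both room temperature; Repeats: duplicate or more; Measure: fluorescence range-to-baseline ratio; Controls: XE-991 full block; Also added: K2SO4/Tl2SO4 stimulus (5x stock 25 mM, 7 mM); Signal: kinetic FluxOR fluorescence, 10 s baseline, 110 s post-stimulus.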

Sequence of Potassium voltage-gated channel subfamily KQT member 2 (Rattus norvegicus) (O88943 whole entry, looked up): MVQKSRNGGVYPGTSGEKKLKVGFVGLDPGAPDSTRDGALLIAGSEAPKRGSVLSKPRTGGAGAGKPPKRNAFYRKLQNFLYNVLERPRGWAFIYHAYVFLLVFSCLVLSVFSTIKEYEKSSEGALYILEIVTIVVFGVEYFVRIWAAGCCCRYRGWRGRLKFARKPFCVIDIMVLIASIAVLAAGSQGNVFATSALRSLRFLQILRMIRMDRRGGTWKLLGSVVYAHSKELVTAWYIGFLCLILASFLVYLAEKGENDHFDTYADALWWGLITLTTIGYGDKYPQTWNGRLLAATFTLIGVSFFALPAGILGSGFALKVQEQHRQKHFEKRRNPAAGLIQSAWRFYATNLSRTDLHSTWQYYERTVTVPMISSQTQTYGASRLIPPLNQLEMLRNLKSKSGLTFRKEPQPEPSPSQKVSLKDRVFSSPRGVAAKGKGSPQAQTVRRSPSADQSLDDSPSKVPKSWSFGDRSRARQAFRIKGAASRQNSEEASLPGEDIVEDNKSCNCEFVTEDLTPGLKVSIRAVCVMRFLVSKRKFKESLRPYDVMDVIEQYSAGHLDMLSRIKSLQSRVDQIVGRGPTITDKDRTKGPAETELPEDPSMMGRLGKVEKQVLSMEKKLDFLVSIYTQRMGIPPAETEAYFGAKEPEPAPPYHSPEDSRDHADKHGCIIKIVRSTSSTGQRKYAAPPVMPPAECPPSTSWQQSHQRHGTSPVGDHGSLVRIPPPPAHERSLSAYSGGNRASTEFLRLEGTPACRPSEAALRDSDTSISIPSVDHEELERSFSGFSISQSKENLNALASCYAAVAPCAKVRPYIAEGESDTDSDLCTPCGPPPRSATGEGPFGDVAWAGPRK

Thallium flux ratio, lower = inhibition, inactive:
Cc1cccc(C(=O)Nc2cccc(C(=O)Nc3ccccc3)c2)c1 0.18, Cc1cccc(C(=O)Nc2ccc(C(=O)Nc3ccccc3)cc2)c1 0.198, Cc1cccc(NC(=O)c2ccccc2NC(=O)c2ccccc2)c1 0.206, Cc1cccc(NC(=O)c2cccc(NC(=O)c3ccccc3)c2)c1 0.187, Cc1cccc(C(=O)Nc2ccccc2C(=O)Nc2ccccc2)c1 0.171
